Experimental findings from ChEMBL document CHEMBL1152997, “Prevalence of and molecular basis for tuberculosis drug resistance in the Republic of Georgia: validation of a QIAplex system for detection of drug resistance-related mutations” (2008) are described below.

Common to all, as to type: functional
The test system of test [1] is Mycobacterium tuberculosis. The test is described as follows: Antimycobacterial activity against Mycobacterium tuberculosis clinical isolates from tuberculosis patient assessed as percent sensitive isolates at 2 ug/ml by absolute-concentration method. An outline of the steps: (§1)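 Consecutive clinical M. tuberculosis isolates (196), Tbilisi, Jan–Mar 2006, primary culture on Lowenstein-Jensen medium. Suspension adjusted to 1 McFarland in sterile saline. 0.2 ml was plated onto drug-containing solid medium: a 10-fold dilution series for the 2, 4 and 40 µg/ml media, and a 100-fold dilution for the 0.2 µg/ml medium. Incubation at 37°C, 5–10% CO2, 28 days.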

The test system of test [2] is Mycobacterium tuberculosis. The test is described as follows: Antimycobacterial activity against Mycobacterium tuberculosis clinical isolates from tuberculosis patient assessed as percent specific isolates at 2 ug/ml by absolute-concentration method.
Test [3] deals with Mycobacterium tuberculosis. The test is described as follows: Antimycobacterial activity against Mycobacterium tuberculosis clinical isolates from tuberculosis patient assessed as percent sensitive isolates at 0.2 ug/ml by absolute-concentration method. A digest of the protocol:
as §1

Test [4] concerns Mycobacterium tuberculosis. The test is described as follows: Antimycobacterial activity against Mycobacterium tuberculosis clinical isolates from tuberculosis patient assessed as percent specific isolates at 0.2 ug/ml by absolute-concentration method.
Test [5] relates to Mycobacterium tuberculosis. The test is described as follows: Antimycobacterial activity against Mycobacterium tuberculosis clinical isolates from tuberculosis patient assessed as percent specific isolates at 40 ug/ml by absolute-concentration method.
Test [6] relates to Mycobacterium tuberculosis. The test is described as follows: Antimycobacterial activity against Mycobacterium tuberculosis clinical isolates from tuberculosis patient assessed as percent sensitive isolates at 40 ug/ml by absolute-concentration method. A digest of the protocol:
as §1

Test [7] concerns Mycobacterium tuberculosis. The test is described as follows: Antimycobacterial activity against Mycobacterium tuberculosis clinical isolates from tuberculosis patient assessed as percent specific isolates at 4 ug/ml by absolute-concentration method.
For test [8], the system named is Mycobacterium tuberculosis. The test is described as follows: Antimycobacterial activity against Mycobacterium tuberculosis clinical isolates from tuberculosis patient assessed as percent sensitive isolates at 4 ug/ml by absolute-concentration method. A digest of the protocol: as §1

Take `CC[C@@H](CO)NCCN[C@@H](CC)CO` [ETHAMBUTOL]: the Activity in test [1] amounted to 50%; in test [2], 98.9%.

Take `NNC(=O)c1ccncc1` [ISONIAZID]: the Activity in test [3] turned out to be 85.4%; in test [4], 96.1%.

Consider `CO[C@H]1/C=C/O[C@@]2(C)Oc3c(C)c(O)c4c(O)c(c(/C=N/N5CCN(C)CC5)c(O)c4c3C2=O)NC(=O)/C(C)=C\C=C\[C@H](C)[C@H](O)[C@@H](C)[C@@H](O)[C@@H](C)[C@H](OC(C)=O)[C@@H]1C` [RIFAMPIN], for which the Activity in test [5] was 99.4%; in test [6], 94.5%.

As to `CN[C@@H]1[C@H](O[C@H]2[C@H](O[C@H]3[C@H](O)[C@@H](O)[C@H](N=C(N)N)[C@@H](O)[C@@H]3N=C(N)N)O[C@@H](C)[C@]2(O)C=O)O[C@@H](CO)[C@H](O)[C@H]1O` [STREPTOMYCIN], the Activity in test [7] turned out to be 99.2%; in test [8] it was 69.6%.
